# Experimental data from ChEMBL document CHEMBL5724801, “EUbOPEN Chemogenomics Library - Multiplex” (2024).
# Several values for one entry are separate records, joined by “and”; a condition that tells them apart may be missing. Equal entries are not always repeated.
# System: U2OS
# Test: Multiplex assay against U2OS
# Type: toxicity, cell-based
# Conditions: human
# Outline: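 Live cells were stained at seeding with Hoechst33342, BioTracker Green Microtubule Cytoskeleton Dye, MitoTracker Red and Annexin V Alexa Fluor 680, then imaged on a CQ1 microscope at 37°C and 5% CO2 after compound addition. CellPathfinder machine-learning gating split cells into Hoechst high-intensity objects or normal cells. Normal cells were split into healthy, pyknosed or fragmented nuclei, and pyknosed cells into mitotic or apoptotic. Tubulin, mitochondrial-mass and membrane-permeability phenotypes are per cents of healthy-nucleus cells.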
# [1] = 12 h, 1 µM, compound concentration 1 uM
# [2] = 12 h, 10 µM, compound concentration 10 uM
# [3] = 24 h, 1 µM, compound concentration 1 uM
# [4] = 24 h, 10 µM, compound concentration 10 uM
# [5] = 48 h, 1 µM, compound concentration 1 uM
# [6] = 48 h, 10 µM, compound concentration 10 uM
compound,measurement,setting,value
Cc1cc(C(C#N)c2ccc(Cl)cc2)c(Cl)cc1NC(=O)c1cc(I)cc(I)c1O (stereo unspecified) [CLOSANTEL],Population Apoptotic (%),[1],40% and 50%
same,Population Fragmented Nuclei (%),[1],1.13% and 2.08%
same,Population Healthy Nuclei (%),[1],90.4% and 86.81%
same,Population Hoechst High Intensity Objects (%),[1],0.19% and 0%
same,Population Membrane Permeable-Phenotype (%),[1],0.62% and 4.8%
same,Population Mitochondria Different-Phenotype (%),[1],0.42% and 3.2%
same,Population Mitotic Cells (%),[1],60% and 50%
same,Population Normal (%),[1],99.81% and 100%
same,Population Pyknosed Nuclei (%),[1],8.47% and 11.11%
same,Population Tubulin-Different-Phenotype (%),[1],1.46% and 0.8%
same,Population Apoptotic (%),[2],37.5% and 50%
same,Population Fragmented Nuclei (%),[2],1.14% and 4.88%
same,Population Healthy Nuclei (%),[2],93.39% and 81.71%
same,Population Hoechst High Intensity Objects (%),[2],0%
same,Population Membrane Permeable-Phenotype (%),[2],0.98% and 2.99%
same,Population Mitochondria Different-Phenotype (%),[2],0.49% and 8.96%
same,Population Mitotic Cells (%),[2],62.5% and 50%
same,Population Normal (%),[2],100%
same,Population Pyknosed Nuclei (%),[2],5.47% and 13.41%
same,Population Tubulin-Different-Phenotype (%),[2],0.73% and 2.24%
same,Total Cell Count,[2],439 and 164
same,Population Apoptotic (%),[3],40% and 43.75%
same,Population Fragmented Nuclei (%),[3],1.65% and 4.19%
same,Population Healthy Nuclei (%),[3],90.1% and 86.23%
same,Population Hoechst High Intensity Objects (%),[3],0%
same,Population Membrane Permeable-Phenotype (%),[3],0.61% and 5.56%
same,Population Mitochondria Different-Phenotype (%),[3],0.46% and 6.25%
same,Population Mitotic Cells (%),[3],60% and 56.25%
same,Population Normal (%),[3],100%
same,Population Pyknosed Nuclei (%),[3],8.25% and 9.58%
same,Population Tubulin-Different-Phenotype (%),[3],0.46% and 1.39%
same,Population Apoptotic (%),[4],33.33% and 40%
same,Population Fragmented Nuclei (%),[4],1.76% and 4.91%
same,Population Healthy Nuclei (%),[4],88.75% and 83.93%
same,Population Hoechst High Intensity Objects (%),[4],0%
same,Population Membrane Permeable-Phenotype (%),[4],0% and 2.66%
same,Population Mitochondria Different-Phenotype (%),[4],0% and 4.26%
same,Population Mitotic Cells (%),[4],66.67% and 60%
same,Population Normal (%),[4],100%
same,Population Pyknosed Nuclei (%),[4],9.49% and 11.16%
same,Population Tubulin-Different-Phenotype (%),[4],0.4% and 1.06%
same,Total Cell Count,[4],569 and 224
same,Population Apoptotic (%),[5],45.67% and 45.95%
same,Population Fragmented Nuclei (%),[5],3.15% and 4.35%
same,Population Healthy Nuclei (%),[5],87.31% and 83.28%
same,Population Hoechst High Intensity Objects (%),[5],0%
same,Population Membrane Permeable-Phenotype (%),[5],0.6% and 2.01%
same,Population Mitochondria Different-Phenotype (%),[5],0% and 6.02%
same,Population Mitotic Cells (%),[5],54.33% and 54.05%
same,Population Normal (%),[5],100%
same,Population Pyknosed Nuclei (%),[5],9.53% and 12.37%
same,Population Tubulin-Different-Phenotype (%),[5],0.77% and 0%
same,Population Apoptotic (%),[6],36.05% and 34.09%
same,Population Fragmented Nuclei (%),[6],2.74% and 3.02%
same,Population Healthy Nuclei (%),[6],89.14% and 85.93%
same,Population Hoechst High Intensity Objects (%),[6],0.09% and 0%
same,Population Membrane Permeable-Phenotype (%),[6],0.42% and 1.17%
same,Population Mitochondria Different-Phenotype (%),[6],0.11% and 4.97%
same,Population Mitotic Cells (%),[6],63.95% and 65.91%
same,Population Normal (%),[6],99.91% and 100%
same,Population Pyknosed Nuclei (%),[6],8.12% and 11.06%
same,Population Tubulin-Different-Phenotype (%),[6],0.32% and 0.88%
same,Total Cell Count,[6],1060 and 398
CCCCC1=NC2(CCCC2)C(=O)N1Cc1ccc(-c2ccccc2-c2nnn[nH]2)cc1 [IRBESARTAN],Population Apoptotic (%),[1],83% and 77%
same,Population Fragmented Nuclei (%),[1],25% and 9%
same,Population Healthy Nuclei (%),[1],66% and 82%
same,Population Hoechst High Intensity Objects (%),[1],2% and 0%
same,Population Membrane Permeable-Phenotype (%),[1],5% and 11%
same,Population Mitochondria Different-Phenotype (%),[1],1%
same,Population Mitotic Cells (%),[1],16% and 22%
same,Population Normal (%),[1],97% and 99%
same,Population Pyknosed Nuclei (%),[1],7%
same,Population Tubulin-Different-Phenotype (%),[1],1% and 8%
same,Total Cell Count,[1],233 and 124
same,Population Apoptotic (%),[2],91% and 100%
same,Population Fragmented Nuclei (%),[2],22% and 18%
same,Population Healthy Nuclei (%),[2],68% and 74%
same,Population Hoechst High Intensity Objects (%),[2],2% and 0%
same,Population Membrane Permeable-Phenotype (%),[2],4% and 8%
same,Population Mitochondria Different-Phenotype (%),[2],3% and 6%
same,Population Mitotic Cells (%),[2],8% and 0%
same,Population Normal (%),[2],97% and 100%
same,Population Pyknosed Nuclei (%),[2],9% and 8%
same,Population Tubulin-Different-Phenotype (%),[2],2% and 8%
same,Total Cell Count,[2],254 and 100
same,Population Apoptotic (%),[3],70% and 66%
same,Population Fragmented Nuclei (%),[3],23% and 12%
same,Population Healthy Nuclei (%),[3],69% and 76%
same,Population Hoechst High Intensity Objects (%),[3],3% and 2%
same,Population Membrane Permeable-Phenotype (%),[3],6% and 9%
same,Population Mitochondria Different-Phenotype (%),[3],3% and 2%
same,Population Mitotic Cells (%),[3],29% and 33%
same,Population Normal (%),[3],96% and 97%
same,Population Pyknosed Nuclei (%),[3],7% and 10%
same,Population Tubulin-Different-Phenotype (%),[3],3% and 4%
same,Total Cell Count,[3],241 and 142
same,Population Apoptotic (%),[4],96% and 91%
same,Population Fragmented Nuclei (%),[4],18%
same,Population Healthy Nuclei (%),[4],73% and 72%
same,Population Hoechst High Intensity Objects (%),[4],2% and 0%
same,Population Membrane Permeable-Phenotype (%),[4],6% and 7%
same,Population Mitochondria Different-Phenotype (%),[4],3%
same,Population Mitotic Cells (%),[4],4% and 8%
same,Population Normal (%),[4],97% and 99%
same,Population Pyknosed Nuclei (%),[4],8%
same,Population Tubulin-Different-Phenotype (%),[4],4% and 3%
same,Total Cell Count,[4],301 and 135
same,Population Apoptotic (%),[5],97% and 94%
same,Population Fragmented Nuclei (%),[5],18% and 14%
same,Population Healthy Nuclei (%),[5],71% and 76%
same,Population Hoechst High Intensity Objects (%),[5],2% and 4%
same,Population Membrane Permeable-Phenotype (%),[5],5% and 6%
same,Population Mitochondria Different-Phenotype (%),[5],2% and 1%
same,Population Mitotic Cells (%),[5],2% and 5%
same,Population Normal (%),[5],97% and 95%
same,Population Pyknosed Nuclei (%),[5],10% and 9%
same,Population Tubulin-Different-Phenotype (%),[5],2%
same,Total Cell Count,[5],357 and 198
same,Population Apoptotic (%),[6],89% and 94%
same,Population Fragmented Nuclei (%),[6],14% and 16%
same,Population Healthy Nuclei (%),[6],75% and 72%
same,Population Hoechst High Intensity Objects (%),[6],3% and 4%
same,Population Membrane Permeable-Phenotype (%),[6],7% and 9%
same,Population Mitochondria Different-Phenotype (%),[6],3% and 7%
same,Population Mitotic Cells (%),[6],10% and 5%
same,Population Normal (%),[6],96% and 95%
same,Population Pyknosed Nuclei (%),[6],9% and 10%
same,Population Tubulin-Different-Phenotype (%),[6],3% and 7%
same,Total Cell Count,[6],419 and 175
COc1cc(N2CCN(C)CC2)ccc1Nc1nccc(-c2cn(C)c3cnccc23)n1,Population Apoptotic (%),[1],42.42% and 21.43%
same,Population Fragmented Nuclei (%),[1],1.36% and 2.74%
same,Population Healthy Nuclei (%),[1],89.7% and 78.08%
same,Population Hoechst High Intensity Objects (%),[1],0.27% and 0%
same,Population Membrane Permeable-Phenotype (%),[1],5.14% and 14.04%
same,Population Mitotic Cells (%),[1],57.58% and 78.57%
same,Population Normal (%),[1],99.73% and 100%
same,Population Pyknosed Nuclei (%),[1],8.94% and 19.18%
same,Population Tubulin-Different-Phenotype (%),[1],5.14% and 4.39%
same,Total Cell Count,[1],370 and 146
same,Population Apoptotic (%),[2],48.67% and 23.94%
same,Population Fragmented Nuclei (%),[2],6.32% and 4.8%
same,Population Healthy Nuclei (%),[2],61.21% and 38.4%
same,Population Hoechst High Intensity Objects (%),[2],0%
same,Population Membrane Permeable-Phenotype (%),[2],33.33% and 66.67%
same,Population Mitotic Cells (%),[2],51.33% and 76.06%
same,Population Normal (%),[2],100%
same,Population Pyknosed Nuclei (%),[2],32.47% and 56.8%
same,Population Tubulin-Different-Phenotype (%),[2],60.56% and 58.33%
same,Total Cell Count,[2],348 and 125
same,Population Apoptotic (%),[3],46.67% and 20.69%
same,Population Fragmented Nuclei (%),[3],0.88% and 3.53%
same,Population Healthy Nuclei (%),[3],89.18% and 79.41%
same,Population Hoechst High Intensity Objects (%),[3],0%
same,Population Membrane Permeable-Phenotype (%),[3],3.96% and 9.63%
same,Population Mitotic Cells (%),[3],53.33% and 79.31%
same,Population Normal (%),[3],100%
same,Population Pyknosed Nuclei (%),[3],9.93% and 17.06%
same,Population Tubulin-Different-Phenotype (%),[3],3.71% and 5.19%
same,Total Cell Count,[3],453 and 170
same,Population Apoptotic (%),[4],79.82% and 63.75%
same,Population Fragmented Nuclei (%),[4],10.27% and 17.39%
same,Population Healthy Nuclei (%),[4],55.29% and 24.64%
same,Population Hoechst High Intensity Objects (%),[4],0%
same,Population Membrane Permeable-Phenotype (%),[4],25.68% and 44.12%
same,Population Mitotic Cells (%),[4],20.18% and 36.25%
same,Population Normal (%),[4],100%
same,Population Pyknosed Nuclei (%),[4],34.44% and 57.97%
same,Population Tubulin-Different-Phenotype (%),[4],53.55% and 44.12%
same,Total Cell Count,[4],331 and 138
same,Population Apoptotic (%),[5],46.51% and 48.94%
same,Population Fragmented Nuclei (%),[5],1.87% and 5.31%
same,Population Healthy Nuclei (%),[5],87.42% and 75.51%
same,Population Hoechst High Intensity Objects (%),[5],0%
same,Population Membrane Permeable-Phenotype (%),[5],1.42% and 4.86%
same,Population Mitotic Cells (%),[5],53.49% and 51.06%
same,Population Normal (%),[5],100%
same,Population Pyknosed Nuclei (%),[5],10.71% and 19.18%
same,Population Tubulin-Different-Phenotype (%),[5],2.14% and 3.78%
same,Population Apoptotic (%),[6],82.73% and 95.65%
same,Population Fragmented Nuclei (%),[6],15.62% and 15.79%
same,Population Hoechst High Intensity Objects (%),[6],0%
same,Population Membrane Permeable-Phenotype (%),[6],15.15% and 25%
same,Population Normal (%),[6],100%
same,Population Pyknosed Nuclei (%),[6],30.14% and 69.17%
same,Population Tubulin-Different-Phenotype (%),[6],53.54% and 40%
same,Total Cell Count,[6],365 and 133
